The source made the active and inactive calls. The calls are words filed in the database; no cut-off is given here. Residues, ends and D or L forms follow the SMILES beside them.
Assays:
[1] = Half life of the compound; format: physicochemical
Method in brief: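 Peptide was diluted to a final 0.5 mg/mL in 25% (v:v) pooled human male AB serum at 37 C. Aliquots were taken at 0, 15, 30, 60, 90 and 120 min and at 24 h, centrifuged at 4 C and diluted to 0.1 mg/mL. Remaining intact peptide was quantified by RP-HPLC on a C18 column with 38–48% CH3CN (0.1% TFA) elution.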

HUVEC [2] = assay: Binding affinity to VEGFR in human HUVEC grown in serum deprived medium using fluorescein-labeled compound at 50 to 5000 nM after 5 mins by flow cytometry; format: cell-based
Method in brief: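 HUVECs (3 × 10^4/100 μL) were suspended in EBM-2 with 0.1% heparin and 0.1% BSA. They were incubated for 5 min at 4 C in the dark with fluorescein-labelled peptide (50, 500, 5000 nM). For competition, 500 nM labelled peptide was used with VEGF165 (0.05, 5, 500 nM). Cells were washed, resuspended in PBS and analysed by flow cytometry. A PE-conjugated anti-β-1 integrin antibody (1:100) was the technical control.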

A-375 [3] = assay: Antitumor activity against human A375 cells xenografted in athymic nude-Foxn1 nu/nu mouse assessed as tumor growth inhibition at 200 nM intratumorally administered for 15 days measured after 15 days relative to untreated control; format: functional
Method in brief: (§1)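 A375 cells (5 × 10^6 in 150 μL Hanks' solution) were injected subcutaneously on the back of 6-week-old female athymic nude-Foxn1nu/nu mice. After one week, mice were randomized (10/group) to PBS (100 μL) or peptide (200 nM), given intratumorally twice weekly. Tumours were measured by caliper and volume was calculated as V = (ab²)/2. Groups were compared by ANOVA.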

HUVEC [4] = assay: Antagonist activity at VEGFR in human HUVEC grown in serum deprived medium assessed as inhibition of VEGF165-induced RB phosphorylation at 50 nM after 15-30 mins by Western blot analysis
HUVEC [5] = assay: Induction of apoptosis in human HUVEC grown in serum deprived medium assessed as caspase 3 activity at 12.5 to 50 nM after 8 hrs by spectrofluorometry; format: functional, cell-based
Method in brief: (§2)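 Lysates of serum-deprived HUVECs (2 × 10^4 cells) were prepared in 50 mM Hepes, 1 mM DTT, 0.1 mM EDTA, 0.1% NP-40 and 0.1% CHAPS. Protein (20 μg) was incubated with 20 μM Ac-DEVD-AMC at 37 C for 3 h. Released AMC was read by spectrofluorometry at 380 nm excitation and 440 nm emission.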

A-375 [6] = assay: Antitumor activity against human A375 cells xenografted in athymic nude-Foxn1 nu/nu mouse assessed as inhibition of tumor angiogenesis measuring CD31 expression at 200 nM intratumorally administered for 7 days by immunohistochemical analysis; format: functional
Method in brief: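 Tumours from A375 xenografts in nude mice, treated intratumorally with peptide (200 nM) or PBS twice weekly, were excised after 1 week. They were formalin-fixed and cut into 5 μm paraffin sections. Sections were stained for CD31 by avidin-biotin peroxidase with diaminobenzidine and counterstained with hematoxylin.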

A-375 [7] = assay: Antitumor activity against human A375 cells xenografted in athymic nude-Foxn1 nu/nu mouse assessed as tumor growth inhibition at 200 nM intratumorally administered for 15 days measured after 15 days relative to acetyl-KQMYLELGYATIKWL-amide; format: functional; method in brief: as §1
HUVEC [8] = assay: Antagonist activity at VEGFR in human HUVEC grown in serum deprived medium assessed as inhibition of VEGF165-induced ERK1/2 phosphorylation at 50 nM after 15-30 mins by Western blot analysis; format: functional, cell-based
Method in brief: (§3)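 Serum-starved HUVECs in EBM-2 with 0.1% heparin and 0.1% BSA were treated at 37 C for 15 and 30 min with peptide, with or without VEGF165 (25 ng/mL). Total lysates (25 μg) were run on 12% SDS-PAGE and blotted for phospho-ERK1/2 and phospho-AKT. Total ERK1/2, AKT and GAPDH served as loading controls. Detection was by HRP secondary antibody and ECL.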

HUVEC [9] = assay: Antagonist activity at VEGFR in human HUVEC grown in serum deprived medium assessed as inhibition of VEGF165-induced ERK1/2 phosphorylation at 50 nM after 24 hrs by Western blot analysis; format: functional, cell-based
Method in brief: (§4)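 Whole-cell lysates (25 μg) were run on 12% SDS-PAGE and immunoblotted for phospho-ERK1/2 and phospho-RB. Total ERK1/2, RB and GAPDH were the loading controls. Read-out was ECL.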

[10] = Antiangiogenic activity against VEGF165-induced CD1 nude mouse endothelial cells at 200 nM after 21 days by FITC-based fluorescence microscopy
HUVEC [11] = assay: Antagonist activity at VEGFR in human HUVEC grown in serum deprived medium assessed as inhibition of VEGF165-induced RB phosphorylation at 50 nM after 15-30 mins by Western blot analysis; format: functional, cell-based
HUVEC [12] = assay: Inhibition of VEGF165-induced cell proliferation in human HUVEC grown in serum deprived medium at 12.5 to 50 nM after 24 hrs relative to acetyl-KQMYLELGYATIKWL-amide; format: functional
Method in brief: (§5)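 HUVECs were seeded at 1200 cells/well and switched after 24 h to EBM-2 with 0.1% heparin and 0.1% BSA. They were treated with peptide, with or without VEGF165 (25 ng/mL), for 24 or 48 h at 37 C. DNA content was measured with CyQUANT NF reagent (1 h, 37 C) at 485 nm excitation. Quadruplicate samples were used, and values were expressed as percentage of proliferating cells.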

HUVEC [13] = assay: Induction of apoptosis in human HUVEC grown in serum deprived medium at 12.5 nM after 24 hrs by annexin V/fluorescein isothiocyanate-based flow cytometry; format: functional, cell-based
HUVEC [14] = assay: Antagonist activity at VEGFR in human HUVEC grown in serum deprived medium assessed as inhibition of VEGF165-induced ERK1/2 phosphorylation at 12.5 nM after 24 hrs by Western blot analysis; format: functional, cell-based; method in brief: as §4
HUVEC [15] = assay: Inhibition of VEGF165-induced cell proliferation in human HUVEC grown in serum deprived medium at 12.5 to 50 nM after 48 hrs; format: functional; method in brief: as §5
HUVEC [16] = assay: Antagonist activity at VEGFR in human HUVEC grown in serum deprived medium assessed as inhibition of VEGF165-induced AKT phosphorylation at 50 nM after 15-30 mins by Western blot analysis; format: functional, cell-based; method in brief: as §3
HUVEC [17] = assay: Induction of apoptosis in human HUVEC grown in serum deprived medium assessed as caspase 3 activity at 50 nM after 8 hrs by spectrofluorometry; format: functional, cell-based; method in brief: as §2
HUVEC [18] = assay: Inhibition of VEGF165 induced cell proliferation in human HUVEC grown in serum deprived medium at 50 nM after 48 hrs; format: functional, cell-based; method in brief: as §5
HUVEC [19] = assay: Inhibition of VEGF165-induced cell proliferation in human HUVEC grown in serum deprived medium at 50 nM after 24 hrs; format: functional, cell-based; method in brief: as §5
Endothelial cell = assay: Antiangiogenic activity against VEGF165-induced CD1 nude mouse endothelial cells at 200 nM after 21 days by FITC-based fluorescence microscopy

## CC[C@H](C)[C@H](NC(=O)CNC(=O)[C@H](CCCCN)NC(=O)[C@H](Cc1ccc(O)cc1)NC(=O)[C@H](C)NC(=O)[C@H](CC(C)C)NC(=O)[C@H](CCC(N)=O)NC(=O)[C@H](Cc1ccc(O)cc1)NC(=O)[C@H](CC(C)C)NC(=O)[C@H](CCC(=O)O)NC(=O)[C@H](CCSC)NC(=O)[C@H](Cc1c[nH]c2ccccc12)NC(=O)[C@@H](NC(=O)[C@H](CC(C)C)NC(=O)[C@H](CCCCN)NC(C)=O)[C@@H](C)O)C(N)=O (Ac-KLTWMELYQLAYKGI-NH2)
[1]
  half-life: 1.5 h
HUVEC [2]
  Activity: Active
A-375 [3]
  TGI: 36%
HUVEC [4]
  inhibition: Active
HUVEC [5]
  Activity: Active
A-375 [6]
  inhibition (INH): 50%
A-375 [7]
  TGI: 47%
HUVEC [8]
  inhibition: Active
HUVEC [9]
  inhibition: Active
[10]
  Activity: 85%
HUVEC [11]
  inhibition: Active
HUVEC [12]
  inhibition (INH): 40%
HUVEC [13]
  Activity: Active
HUVEC [14]
  inhibition: Active
HUVEC [15]
  inhibition (INH): >85%
HUVEC [16]
  inhibition: Active

## CC[C@H](C)[C@H](NC(=O)[C@@H](NC(=O)[C@H](C)NC(=O)[C@H](Cc1ccc(O)cc1)NC(=O)CNC(=O)[C@H](CC(C)C)NC(=O)[C@H](CCC(=O)O)NC(=O)[C@H](CC(C)C)NC(=O)[C@H](Cc1ccc(O)cc1)NC(=O)[C@H](CCSC)NC(=O)[C@H](CCC(N)=O)NC(=O)[C@H](CCCCN)NC(C)=O)[C@@H](C)O)C(=O)N[C@@H](CCCCN)C(=O)N[C@@H](Cc1c[nH]c2ccccc12)C(=O)N[C@@H](CC(C)C)C(N)=O (Ac-KQMYLELGYATIKWL-NH2)
HUVEC [17]
  Activity: inactive
HUVEC [2]
  Activity: inactive
HUVEC [18]
  inhibition: inactive
A-375 [3]
  TGI: inactive
HUVEC [19]
  inhibition: inactive
HUVEC [8]
  inhibition: inactive
Endothelial cell
  Activity: inactive
HUVEC [13]
  Activity: inactive
HUVEC [16]
  inhibition: inactive
